ChEMBL document CHEMBL4765333, “Novel NO-releasing scopoletin derivatives induce cell death via mitochondrial apoptosis pathway and cell cycle arrest” (Eur J Med Chem, 2020)

Key:
[1] = Anticancer activity against human MDA-MB-231 cells assessed as inhibition of cell proliferation measured after 48 hrs by MTT assay; assay type: functional, cell-based; conditions: MDA-MB-23, 48 h
Outline: (§1)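 Cells seeded at ~5,000/well, grown 24 h to partial monolayer, then exposed 48 h at 37°C, 5% CO2 to 0.5, 1, 2, 4, 10 and 20 µM (DMSO ≤0.1%). MTT final 0.5 mg/ml for 4 h, formazan dissolved in DMSO, A570. Survival expressed as % of untreated control; IC50 from dose-response curves; three independent experiments. MDA-MB-231, MCF-7, HepG2 in DMEM; A549 and LO-2 in RPMI-1640; 10% FBS.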

[2] = Prodrug release in human MDA-MB-231 cells assessed as increase in intracellular NO level at 25 uM measured after 2.5 hrs by total nitric oxide assay; assay type: ADME, cell-based; conditions: mda-mb-23, 2.5 h
Outline: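 MDA-MB-231 (2×10^5 cells/well) cultured 24 h, then treated 2.5 h with compound at 25 µM or DMSO. Cells harvested, lysed in nitric oxide assay buffer 1 h on ice; lysate NO quantified with a total nitric oxide assay kit. Mean ± SD, n = 3.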

MCF7 [3] = experiment: Anticancer activity against human MCF7 cells assessed as inhibition of cell proliferation measured after 48 hrs by MTT assay; assay type: functional, cell-based; conditions: MCF7, 48 h; outline: as §1
MCF7 [4] = experiment: Antiproliferative activity against human MCF7 cells assessed as inhibition of cell growth rate at 10 uM measured after 48 hrs by MTT assay; assay type: functional
Outline: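 MCF-7 cells in DMEM with 10% FBS exposed to a single 10 µM concentration for 48 h. Read-out by MTT (0.5 mg/ml, 4 h, DMSO dissolution, A570). Inhibition rate given versus untreated control as mean ± SD, n = 3.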

L02 = experiment: Cytotoxicity against human L02 cells assessed as reduction in cell viability measured after 48 hrs by MTT assay; assay type: cell-based; conditions: L02, 48 h; outline: as §1
A549 = experiment: Anticancer activity against human A549 cells assessed as inhibition of cell proliferation measured after 48 hrs by MTT assay; assay type: functional, cell-based; conditions: A549, 48 h
Outline: as §1, with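 “experiments.” for “experiments. MDA-MB-231, MCF-7, HepG2 in DMEM; A549 and LO-2 in RPMI-1640; 10% FBS.”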

HepG2 = experiment: Anticancer activity against human HepG2 cells assessed as inhibition of cell proliferation measured after 48 hrs by MTT assay; assay type: functional, cell-based; conditions: HepG2, 48 h; outline: as §1
[5] = Anticancer activity against human MDA-MB-231 cells assessed as inhibition of cell proliferation measured after 48 hrs in presence of 3-amino-7-hydroxy-6-methoxy-2H-chromen-2-one by MTT assay; assay type: functional, cell-based; conditions: MDA-MB-23, 48 h
Outline: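 MDA-MB-231 cells in DMEM with 10% FBS, ~5,000 cells/well, 24 h attachment, then compound for 48 h at 37°C, 5% CO2. MTT 0.5 mg/ml final for 4 h, DMSO solubilization, absorbance 570 nm; inhibition relative to untreated cells; experiments done three times.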

[6] = Prodrug release in human MDA-MB-231 cells assessed as increase in intracellular NO level at 10 uM measured after 2.5 hrs by DAF-FM DA reagent based scanning electron microscopy; assay type: ADME, cell-based; conditions: mda-mb-231, 2.5 h, in the assay text read “laser scanning confocal microscopy” for “scanning electron microscopy”
Outline: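 After 24 h growth at 5×10^4 cells/well, MDA-MB-231 cells loaded with DAF-FM DA (5 µM) 30 min at 37°C, 5% CO2, PBS-washed, then incubated 2.5 h with compound at 1 or 10 µM (scopoletin at 10 µM). NO fluorescence imaged by laser scanning confocal microscopy.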

## COc1cc2cc(N)c(=O)oc2cc1OCCCCCCOc1no[n+]([O-])c1S(=O)(=O)c1ccccc1
[1]
  IC50: 2.93 µM
[2]
  Drug metabolism: Metabolite_Detected
MCF7 [3]
  IC50: 3.14 µM
MCF7 [4]
  inhibition at 10 µM: 84.4%
L02
  IC50: 10.3 µM
A549
  IC50: 8.06 µM
HepG2
  IC50: 3.06 µM

## COc1cc2cc(NC(C)=O)c(=O)oc2cc1OCCCCOc1no[n+]([O-])c1S(=O)(=O)c1ccccc1
[1]
  IC50: 3.15 µM
[2]
  Drug metabolism: Metabolite_Detected
MCF7 [3]
  IC50: 3.44 µM
MCF7 [4]
  inhibition at 10 µM: 80.4%
L02
  IC50: 9.19 µM
A549
  IC50: 7.19 µM
HepG2
  IC50: 3.29 µM

## O=S(=O)(c1ccccc1)c1c(OCCCO)no[n+]1[O-]
[1]
  IC50: 7.25 µM
[5]
  IC50: 6.36 µM

## COc1cc2cc(NC(C)=O)c(=O)oc2cc1OCCCOc1no[n+]([O-])c1S(=O)(=O)c1ccccc1
[1]
  IC50: 3.81 µM
[2]
  Drug metabolism: Metabolite_Detected
MCF7 [3]
  IC50: 2.4 µM
MCF7 [4]
  inhibition at 10 µM: 88.5%
L02
  IC50: 8.36 µM
A549
  IC50: 9.81 µM
HepG2
  IC50: 2.82 µM

## COc1cc2cc(N)c(=O)oc2cc1OCCCCOc1no[n+]([O-])c1S(=O)(=O)c1ccccc1
[1]
  IC50: 1.93 µM
[2]
  Drug metabolism: Metabolite_Detected
MCF7 [3]
  IC50: 2.28 µM
MCF7 [4]
  inhibition at 10 µM: 89%
L02
  IC50: 8.63 µM
A549
  IC50: 5.03 µM
HepG2
  IC50: 2.64 µM

## COc1cc2ccc(=O)oc2cc1OCCCCCCOc1no[n+]([O-])c1S(=O)(=O)c1ccccc1
[1]
  IC50: 3.35 µM
[2]
  Drug metabolism: Metabolite_Detected
MCF7 [3]
  IC50: 4.48 µM
MCF7 [4]
  inhibition at 10 µM: 84.8%
L02
  IC50: 12.4 µM
A549
  IC50: 9.43 µM
HepG2
  IC50: 3.79 µM

## COc1cc2cc(N)c(=O)oc2cc1O
[1]
  IC50: > 25 µM
MCF7 [4]
  inhibition at 10 µM: 7.13%

## COc1cc2cc(N)c(=O)oc2cc1OCCCCCOc1no[n+]([O-])c1S(=O)(=O)c1ccccc1
[1]
  IC50: 2.4 µM
[2]
  Drug metabolism: Metabolite_Detected
MCF7 [3]
  IC50: 2.62 µM
MCF7 [4]
  inhibition at 10 µM: 88.8%
L02
  IC50: 12.2 µM
A549
  IC50: 6.88 µM
HepG2
  IC50: 3.46 µM

## COc1cc2ccc(=O)oc2cc1O [SCOPOLETIN]
[1]
  IC50: > 25 µM
MCF7 [3]
  IC50: > 25 µM
[6]
  Drug metabolism: Metabolite_Notdetected
MCF7 [4]
  inhibition at 10 µM: 7.95%
L02
  IC50: > 25 µM
A549
  IC50: > 25 µM
HepG2
  IC50: > 25 µM

## COc1cc2ccc(=O)oc2cc1OCCCCOc1no[n+]([O-])c1S(=O)(=O)c1ccccc1
[1]
  IC50: 2.79 µM
[2]
  Drug metabolism: Metabolite_Detected
MCF7 [3]
  IC50: 3.04 µM
MCF7 [4]
  inhibition at 10 µM: 84.4%
L02
  IC50: 9.33 µM
A549
  IC50: 6.14 µM
HepG2
  IC50: 3.25 µM

## COc1cc2cc(N)c(=O)oc2cc1OCCOc1no[n+]([O-])c1S(=O)(=O)c1ccccc1
[1]
  IC50: 2.46 µM
[2]
  Drug metabolism: Metabolite_Detected
MCF7 [3]
  IC50: 2.77 µM
MCF7 [4]
  inhibition at 10 µM: 88.5%
L02
  IC50: 9.82 µM
A549
  IC50: 5.91 µM
HepG2
  IC50: 3.06 µM

## COc1cc2ccc(=O)oc2cc1OCCOc1no[n+]([O-])c1S(=O)(=O)c1ccccc1
[1]
  IC50: 2.86 µM
[2]
  Drug metabolism: Metabolite_Detected
MCF7 [3]
  IC50: 3.54 µM
MCF7 [4]
  inhibition at 10 µM: 89.2%
L02
  IC50: 10.9 µM
A549
  IC50: 7.24 µM
HepG2
  IC50: 3.61 µM

## COc1cc2cc(NC(C)=O)c(=O)oc2cc1OCCCCCOc1no[n+]([O-])c1S(=O)(=O)c1ccccc1
[1]
  IC50: 4.34 µM
[2]
  Drug metabolism: Metabolite_Detected
MCF7 [3]
  IC50: 6.27 µM
MCF7 [4]
  inhibition at 10 µM: 73.6%
L02
  IC50: 13.8 µM
A549
  IC50: 11.4 µM
HepG2
  IC50: 5.42 µM

## COc1cc2ccc(=O)oc2cc1OCCCOc1no[n+]([O-])c1S(=O)(=O)c1ccccc1
[1]
  IC50: 1.85 µM
MCF7 [3]
  IC50: 2.27 µM
MCF7 [4]
  inhibition at 10 µM: 88.6%
L02
  IC50: 7.82 µM
A549
  IC50: 5.45 µM
HepG2
  IC50: 2.9 µM

## COc1cccc2c1C(=O)c1c(O)c3c(c(O)c1C2=O)C[C@@](O)(C(=O)CO)C[C@@H]3O[C@H]1C[C@H](N)[C@H](O)[C@H](C)O1 [DOXORUBICIN]
[1]
  IC50: 0.55 µM
MCF7 [3]
  IC50: 0.6 µM
L02
  IC50: 0.59 µM
HepG2
  IC50: 0.62 µM

## COc1cc2cc(NC(C)=O)c(=O)oc2cc1O
MCF7 [4]
  inhibition at 10 µM: 5.21%

## COc1cc2ccc(=O)oc2cc1OCCCCCOc1no[n+]([O-])c1S(=O)(=O)c1ccccc1
[1]
  IC50: 3.17 µM
[2]
  Drug metabolism: Metabolite_Detected
MCF7 [3]
  IC50: 3.85 µM
MCF7 [4]
  inhibition at 10 µM: 87.1%
L02
  IC50: 8.86 µM
A549
  IC50: 10.6 µM
HepG2
  IC50: 3.42 µM

## COc1cc2cc(NC(C)=O)c(=O)oc2cc1OCCOc1no[n+]([O-])c1S(=O)(=O)c1ccccc1
[1]
  IC50: 4.99 µM
[2]
  Drug metabolism: Metabolite_Detected
MCF7 [3]
  IC50: 6.89 µM
MCF7 [4]
  inhibition at 10 µM: 83.7%
L02
  IC50: 10.2 µM
A549
  IC50: 8.79 µM
HepG2
  IC50: 4.83 µM

## COc1cc2cc(NC(C)=O)c(=O)oc2cc1OCCCCCCOc1no[n+]([O-])c1S(=O)(=O)c1ccccc1
[1]
  IC50: 7.89 µM
[2]
  Drug metabolism: Metabolite_Detected
MCF7 [3]
  IC50: 11.3 µM
MCF7 [4]
  inhibition at 10 µM: 48.6%
L02
  IC50: 17.3 µM
A549
  IC50: 15 µM
HepG2
  IC50: 6.59 µM
